# How the values were obtained:
# Details in all cases: stereoisomer not certain
# UniProt Q8VGC6 = target: T1, UniProt Q8VGC6
# T1 sequence (whole entry): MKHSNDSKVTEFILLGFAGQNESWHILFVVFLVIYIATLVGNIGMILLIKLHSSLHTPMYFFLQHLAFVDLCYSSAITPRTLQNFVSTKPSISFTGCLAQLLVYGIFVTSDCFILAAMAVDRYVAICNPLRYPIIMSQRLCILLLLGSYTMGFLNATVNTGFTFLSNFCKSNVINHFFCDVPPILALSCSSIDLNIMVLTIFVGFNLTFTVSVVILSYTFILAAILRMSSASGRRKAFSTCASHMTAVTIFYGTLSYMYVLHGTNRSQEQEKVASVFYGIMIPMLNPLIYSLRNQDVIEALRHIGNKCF
# Outline: (§1)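 Each entry records the cell line, G-protein, co-transfected protein and tags used. Methods varied with the source, often transient luciferase assays in mammalian cell lines. A receptor–molecule pair is called responsive (active) if the original authors judged its signal statistically different from baseline and non-responsive (inactive) otherwise.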
# UniProt Q8VGD7 = target: T2, UniProt Q8VGD7
# T2 sequence (whole entry): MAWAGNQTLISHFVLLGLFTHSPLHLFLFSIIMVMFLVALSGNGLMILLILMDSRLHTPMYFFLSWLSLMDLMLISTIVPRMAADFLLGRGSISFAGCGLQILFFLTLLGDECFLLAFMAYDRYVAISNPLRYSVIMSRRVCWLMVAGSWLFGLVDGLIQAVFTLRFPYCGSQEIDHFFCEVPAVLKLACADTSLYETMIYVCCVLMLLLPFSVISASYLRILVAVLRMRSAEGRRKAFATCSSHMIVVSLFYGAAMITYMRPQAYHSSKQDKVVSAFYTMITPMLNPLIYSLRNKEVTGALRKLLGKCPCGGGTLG
# Outline: as §1
# UniProt Q8VGH1 = target: T3, UniProt Q8VGH1
# T3 sequence (whole entry): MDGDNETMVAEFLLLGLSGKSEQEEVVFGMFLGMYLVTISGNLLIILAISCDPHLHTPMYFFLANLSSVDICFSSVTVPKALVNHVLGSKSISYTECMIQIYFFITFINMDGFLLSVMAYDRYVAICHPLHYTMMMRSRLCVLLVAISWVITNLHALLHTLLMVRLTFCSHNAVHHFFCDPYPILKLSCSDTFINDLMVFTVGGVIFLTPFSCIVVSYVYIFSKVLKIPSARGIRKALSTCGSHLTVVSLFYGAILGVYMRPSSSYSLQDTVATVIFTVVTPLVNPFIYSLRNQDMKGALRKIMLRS
# Outline: as §1
# UniProt Q8VGJ1 = target: T4, UniProt Q8VGJ1
# T4 sequence (whole entry): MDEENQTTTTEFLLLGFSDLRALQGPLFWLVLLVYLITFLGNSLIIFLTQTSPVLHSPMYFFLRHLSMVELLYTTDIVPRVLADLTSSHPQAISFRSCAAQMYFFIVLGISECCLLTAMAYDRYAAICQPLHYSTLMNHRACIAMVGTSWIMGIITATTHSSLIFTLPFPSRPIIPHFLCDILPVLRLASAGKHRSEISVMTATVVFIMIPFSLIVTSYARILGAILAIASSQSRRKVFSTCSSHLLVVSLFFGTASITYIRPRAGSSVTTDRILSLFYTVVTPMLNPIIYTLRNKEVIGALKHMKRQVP
# Outline: as §1
# UniProt Q8VGJ3 = target: T5, UniProt Q8VGJ3
# T5 sequence (whole entry): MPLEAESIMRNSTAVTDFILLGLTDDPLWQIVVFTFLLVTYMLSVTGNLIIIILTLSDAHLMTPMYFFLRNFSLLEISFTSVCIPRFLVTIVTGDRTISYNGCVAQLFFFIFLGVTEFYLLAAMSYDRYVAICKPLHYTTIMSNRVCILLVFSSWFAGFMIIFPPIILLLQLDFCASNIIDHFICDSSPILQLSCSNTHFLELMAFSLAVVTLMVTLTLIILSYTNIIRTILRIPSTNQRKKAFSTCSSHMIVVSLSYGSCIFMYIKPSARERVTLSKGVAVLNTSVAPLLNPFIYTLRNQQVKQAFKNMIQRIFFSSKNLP
# Outline: as §1
# UniProt Q8VGJ5 = target: T6, UniProt Q8VGJ5
# T6 sequence (whole entry): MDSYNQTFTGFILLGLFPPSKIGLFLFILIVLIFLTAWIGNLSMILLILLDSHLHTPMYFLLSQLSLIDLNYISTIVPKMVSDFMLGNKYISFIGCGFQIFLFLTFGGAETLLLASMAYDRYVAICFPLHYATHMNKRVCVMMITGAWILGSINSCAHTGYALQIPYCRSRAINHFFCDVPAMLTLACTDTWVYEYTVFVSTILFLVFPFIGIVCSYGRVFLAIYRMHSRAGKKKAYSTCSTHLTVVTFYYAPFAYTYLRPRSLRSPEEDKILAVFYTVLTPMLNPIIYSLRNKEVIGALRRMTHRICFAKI
# Outline: as §1
# UniProt Q8VGL0 = target: T7, UniProt Q8VGL0
# T7 sequence (whole entry): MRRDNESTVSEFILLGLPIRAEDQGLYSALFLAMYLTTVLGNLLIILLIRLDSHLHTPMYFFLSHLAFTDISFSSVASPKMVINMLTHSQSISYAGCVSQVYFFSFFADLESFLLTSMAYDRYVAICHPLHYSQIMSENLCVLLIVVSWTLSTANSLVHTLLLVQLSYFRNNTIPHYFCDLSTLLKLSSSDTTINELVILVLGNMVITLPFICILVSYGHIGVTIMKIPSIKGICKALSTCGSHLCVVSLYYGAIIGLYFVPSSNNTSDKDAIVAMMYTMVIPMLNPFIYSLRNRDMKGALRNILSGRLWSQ
# Outline: as §1
# UniProt Q8VGL7 = target: T8, UniProt Q8VGL7
# T8 sequence (whole entry): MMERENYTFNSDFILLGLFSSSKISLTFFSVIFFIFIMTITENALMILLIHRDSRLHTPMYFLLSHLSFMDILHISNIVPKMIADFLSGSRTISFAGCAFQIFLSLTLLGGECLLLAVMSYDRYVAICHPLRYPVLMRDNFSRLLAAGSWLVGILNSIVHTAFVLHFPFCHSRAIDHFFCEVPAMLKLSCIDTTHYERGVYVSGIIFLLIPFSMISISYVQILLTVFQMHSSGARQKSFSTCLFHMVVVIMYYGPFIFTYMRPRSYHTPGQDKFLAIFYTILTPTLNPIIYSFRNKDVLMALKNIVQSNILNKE
# Outline: as §1
# UniProt Q8VGM2 = target: T9, UniProt Q8VGM2
# T9 sequence (whole entry): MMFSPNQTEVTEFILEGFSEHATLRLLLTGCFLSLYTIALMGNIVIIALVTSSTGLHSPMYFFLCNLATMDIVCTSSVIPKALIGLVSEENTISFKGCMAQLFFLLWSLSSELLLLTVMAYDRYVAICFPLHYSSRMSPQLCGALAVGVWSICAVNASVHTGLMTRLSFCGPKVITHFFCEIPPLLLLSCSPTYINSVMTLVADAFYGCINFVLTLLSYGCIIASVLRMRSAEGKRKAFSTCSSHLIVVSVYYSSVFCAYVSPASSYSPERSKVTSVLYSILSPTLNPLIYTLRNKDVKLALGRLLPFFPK
# Outline: as §1
# UniProt Q8VGP6 = target: T10, UniProt Q8VGP6
# T10 sequence (whole entry): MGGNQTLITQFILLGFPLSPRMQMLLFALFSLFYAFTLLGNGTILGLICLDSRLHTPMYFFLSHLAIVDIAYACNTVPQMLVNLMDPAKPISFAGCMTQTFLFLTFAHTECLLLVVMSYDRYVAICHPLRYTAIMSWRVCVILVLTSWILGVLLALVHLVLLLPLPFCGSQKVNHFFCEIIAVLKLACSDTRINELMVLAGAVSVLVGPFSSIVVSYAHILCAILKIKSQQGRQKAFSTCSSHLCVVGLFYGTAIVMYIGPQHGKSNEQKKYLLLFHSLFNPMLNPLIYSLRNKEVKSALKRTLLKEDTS
# Outline: as §1
# UniProt Q8VGQ3 = target: T11, UniProt Q8VGQ3
# T11 sequence (whole entry): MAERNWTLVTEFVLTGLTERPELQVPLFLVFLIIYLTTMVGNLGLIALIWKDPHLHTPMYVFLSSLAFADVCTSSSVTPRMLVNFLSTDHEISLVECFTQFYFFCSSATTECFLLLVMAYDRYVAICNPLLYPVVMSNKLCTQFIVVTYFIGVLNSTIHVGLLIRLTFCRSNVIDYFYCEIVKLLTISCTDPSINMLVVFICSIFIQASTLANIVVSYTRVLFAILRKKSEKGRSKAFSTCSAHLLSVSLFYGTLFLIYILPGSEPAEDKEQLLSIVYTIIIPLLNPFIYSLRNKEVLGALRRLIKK
# Outline: as §1
# UniProt Q8VGT4 = target: T12, UniProt Q8VGT4
# T12 sequence (whole entry): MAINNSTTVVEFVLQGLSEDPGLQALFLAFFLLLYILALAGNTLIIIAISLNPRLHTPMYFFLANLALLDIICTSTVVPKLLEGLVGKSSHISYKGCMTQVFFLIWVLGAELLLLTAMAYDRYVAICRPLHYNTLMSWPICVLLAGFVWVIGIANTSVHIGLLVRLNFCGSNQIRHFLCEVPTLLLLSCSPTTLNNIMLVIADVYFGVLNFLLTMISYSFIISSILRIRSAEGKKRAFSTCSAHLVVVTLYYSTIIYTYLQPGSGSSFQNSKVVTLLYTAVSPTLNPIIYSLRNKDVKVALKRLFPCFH
# Outline: as §1
# UniProt Q8VGU3 = target: T13, UniProt Q8VGU3
# T13 sequence (whole entry): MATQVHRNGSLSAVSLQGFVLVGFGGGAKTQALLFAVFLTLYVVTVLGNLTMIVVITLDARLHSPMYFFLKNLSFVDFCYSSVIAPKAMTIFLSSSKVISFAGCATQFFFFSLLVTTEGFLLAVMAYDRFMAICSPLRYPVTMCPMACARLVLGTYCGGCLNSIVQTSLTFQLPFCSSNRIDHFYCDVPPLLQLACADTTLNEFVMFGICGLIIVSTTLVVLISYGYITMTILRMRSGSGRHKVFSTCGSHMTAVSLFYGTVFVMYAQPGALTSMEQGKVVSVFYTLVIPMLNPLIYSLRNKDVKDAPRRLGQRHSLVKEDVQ
# Outline: as §1
# UniProt Q8VGV1 = target: T14, UniProt Q8VGV1
# T14 sequence (whole entry): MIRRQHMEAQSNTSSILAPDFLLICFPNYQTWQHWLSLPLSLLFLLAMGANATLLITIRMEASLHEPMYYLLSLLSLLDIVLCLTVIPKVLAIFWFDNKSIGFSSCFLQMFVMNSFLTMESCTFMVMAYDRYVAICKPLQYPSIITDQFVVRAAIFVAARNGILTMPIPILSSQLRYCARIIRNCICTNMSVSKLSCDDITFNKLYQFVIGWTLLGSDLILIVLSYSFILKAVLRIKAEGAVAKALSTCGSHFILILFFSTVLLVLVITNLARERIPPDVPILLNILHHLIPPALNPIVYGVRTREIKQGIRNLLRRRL
# Outline: as §1
# UniProt Q8VGV7 = target: T15, UniProt Q8VGV7
# T15 sequence (whole entry): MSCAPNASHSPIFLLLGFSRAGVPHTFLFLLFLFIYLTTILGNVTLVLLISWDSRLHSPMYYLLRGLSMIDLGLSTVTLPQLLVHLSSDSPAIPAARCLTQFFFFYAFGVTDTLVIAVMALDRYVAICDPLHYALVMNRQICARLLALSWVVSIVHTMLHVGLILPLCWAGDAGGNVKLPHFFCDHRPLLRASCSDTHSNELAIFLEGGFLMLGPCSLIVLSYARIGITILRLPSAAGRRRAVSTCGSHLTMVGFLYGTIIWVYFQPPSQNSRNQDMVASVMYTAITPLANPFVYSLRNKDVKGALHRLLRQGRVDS
# Outline: as §1
# UniProt Q8VGX3 = target: T16, UniProt Q8VGX3
# T16 sequence (whole entry): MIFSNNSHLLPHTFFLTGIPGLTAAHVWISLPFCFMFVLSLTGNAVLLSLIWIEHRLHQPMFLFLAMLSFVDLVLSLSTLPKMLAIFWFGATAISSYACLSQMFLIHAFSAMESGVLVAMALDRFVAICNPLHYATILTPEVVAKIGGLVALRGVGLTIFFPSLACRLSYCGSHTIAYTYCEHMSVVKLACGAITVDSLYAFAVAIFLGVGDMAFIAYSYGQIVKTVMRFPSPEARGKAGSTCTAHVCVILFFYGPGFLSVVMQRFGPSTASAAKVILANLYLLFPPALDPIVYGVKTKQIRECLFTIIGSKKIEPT
# Outline: as §1
# UniProt Q8VGX5 = target: T17, UniProt Q8VGX5
# T17 sequence (whole entry): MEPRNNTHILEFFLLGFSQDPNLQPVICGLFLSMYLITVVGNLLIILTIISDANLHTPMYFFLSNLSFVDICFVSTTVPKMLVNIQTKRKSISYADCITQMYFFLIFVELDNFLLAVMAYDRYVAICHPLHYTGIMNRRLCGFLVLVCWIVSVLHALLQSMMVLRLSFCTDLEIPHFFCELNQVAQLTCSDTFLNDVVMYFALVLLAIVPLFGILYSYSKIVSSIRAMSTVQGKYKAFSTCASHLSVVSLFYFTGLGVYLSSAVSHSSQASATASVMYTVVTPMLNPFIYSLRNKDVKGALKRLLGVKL
# Outline: as §1
SMILES,odorant receptor agonist call (UniProt Q8VGC6),odorant receptor agonist call (UniProt Q8VGD7),odorant receptor agonist call (UniProt Q8VGH1),odorant receptor agonist call (UniProt Q8VGJ1),odorant receptor agonist call (UniProt Q8VGJ3),odorant receptor agonist call (UniProt Q8VGJ5),odorant receptor agonist call (UniProt Q8VGL0),odorant receptor agonist call (UniProt Q8VGL7),odorant receptor agonist call (UniProt Q8VGM2),odorant receptor agonist call (UniProt Q8VGP6),odorant receptor agonist call (UniProt Q8VGQ3),odorant receptor agonist call (UniProt Q8VGT4),odorant receptor agonist call (UniProt Q8VGU3),odorant receptor agonist call (UniProt Q8VGV1),odorant receptor agonist call (UniProt Q8VGV7),odorant receptor agonist call (UniProt Q8VGX3),odorant receptor agonist call (UniProt Q8VGX5)
CC(C)=CCCC(C)=CCO,active,inactive,inactive,inactive,inactive,inactive,inactive,inactive,inactive,inactive,inactive,inactive,inactive,inactive,inactive,inactive,active
C=CC(C)=CCC=C(C)CCC=C(C)C,inactive,,,,inactive,,inactive,,,,,,inactive,,inactive,inactive,inactive
CCCC=O,inactive,,,,inactive,,inactive,,,,,,inactive,,inactive,inactive,active
CCCCOC(=O)C(C)OC(=O)CCC (configuration not stated),inactive,inactive,inactive,inactive,,inactive,inactive,inactive,inactive,inactive,inactive,inactive,,inactive,,,inactive
CCCO,inactive,,,,inactive,,inactive,,,,,,inactive,,inactive,inactive,inactive
CC(=O)C1(C)CC2=C(CCCC2(C)C)CC1C (configuration not stated),inactive,,,,inactive,,inactive,,,,,,inactive,,active,inactive,inactive
CC1(C)CC(=O)CC(=O)C1,inactive,,,,inactive,,inactive,,,,,,inactive,,inactive,inactive,inactive
C=C(C)C1CC=C(C)CC1 (configuration not stated),inactive,,,,inactive,,inactive,,,,,,inactive,,inactive,active,inactive
